MC4R barr agon – human MC4R agonism via beta-arrestin; P32245; U2OS MC4R beta-arrestin complementation, luminescence; percent of melanotan II response, DMSO zero; activation, % at 8.9 µM; 360,000 tested, 0.98% active; AID 540308;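 active means activation above a per-plate cutoff, the mean activation of sample wells on that plate plus 3 SD, cut at about 8% in these data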
m5-HT2A agonist – mouse HTR2A agonism via beta-arrestin recruitment | P35363 | AID 624169 | activation, % at 7.6 µM | CHO-K1 mHTR2A beta-arrestin complementation, luminescence; percent of 30 µM serotonin response | 360,000 tested, 0.66% active;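 active means activation above a run cutoff, the mean activation of all tested compounds plus 3 SD, cut at about 14% in these data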
Target sequence (P35363 whole entry, looked up): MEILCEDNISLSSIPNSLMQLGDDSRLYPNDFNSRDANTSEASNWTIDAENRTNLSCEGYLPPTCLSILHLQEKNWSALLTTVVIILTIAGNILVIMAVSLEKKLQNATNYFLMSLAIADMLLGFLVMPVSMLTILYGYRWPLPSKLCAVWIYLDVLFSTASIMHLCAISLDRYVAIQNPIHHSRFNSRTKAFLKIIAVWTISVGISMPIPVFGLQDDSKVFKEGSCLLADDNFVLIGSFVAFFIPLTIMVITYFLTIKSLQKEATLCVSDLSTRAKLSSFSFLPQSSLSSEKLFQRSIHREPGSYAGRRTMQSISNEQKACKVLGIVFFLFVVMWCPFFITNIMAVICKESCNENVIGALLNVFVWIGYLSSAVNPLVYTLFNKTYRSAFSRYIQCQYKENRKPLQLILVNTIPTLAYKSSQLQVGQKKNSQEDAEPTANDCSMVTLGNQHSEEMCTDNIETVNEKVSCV
AHR act – activates the human aryl hydrocarbon receptor; AHR-responsive luciferase reporter cells, luminescence; activation, % at 5 µM; 320,000 tested, 2.5% active; AID 2796; in the data active means activation above about 47%
GAA850 FXN act – frataxin GAA850 promoter activation; 360,000 tested, 0.56% active; HEK293 lucGAA850 FXN promoter luciferase reporter, 24 h; percent of 10 µM SAHA response; activation, % at 6 µM;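 active means activation above the average of all compounds screened plus 3 SD, cutoff fixed separately per campaign, cut at about 7.5% in these data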
MC4R antagonist – human MC4R antagonism in cAMP assay; P32245; AID 540295; inhibition, % at 6.5 µM; MC4R-expressing cells, MTII-stimulated cAMP, LANCE TR-FRET; 360,000 tested, 0.48% active;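 active means inhibition above its plate's cutoff, the mean of tested wells on that plate plus 3 SD, cut at about 29% in these data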
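System: U2OS-MC4R stable cell line; Technique: Eu-cAMP/anti-cAMP TR-FRET, emission 671 nm; Repeats: single well per compound; Also added: Melanotan II; Dosing: one concentration, 6.5 µM nominal; Schedule: 30-min compound, 1-h challenge, 1-h detection, room temperature.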
GAA30 FXN cntr – GAA30 FXN promoter activation counter-screen | AID 588350 | 1,900 tested, 66% active | shares compounds with GAA850 FXN act | HEK293 lucGAA30 FXN promoter luciferase, 24 h; DMSO = 0%, 5 µM ipriflavone = 100% | activation, % at 6 µM;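 active means mean activation above the mean of solvent-only control wells plus 3 SD, cut at about 22% in these data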;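 further: counterscreen of GAA850 promoter hits where activity marks nonselective or luminescence artifacts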
FXN GAA850 conf – confirmation of GAA850 frataxin (FXN) promoter activators | shares compounds with GAA850 FXN act | HEK293 lucGAA850 FXN promoter luciferase reporter, 24 h; 100% = activation by SAHA | activation, % at 6 µM | 1,900 tested, 86% active;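 active means mean activation above a set limit taken from the primary screen, cut at about 8% in these data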
Each line names hits and unclear results; the compound was inactive in the other large screens (follow-up assays come after a bar, where shown). The list is not random: actives were taken first. Their share in the collection is about 4.7%.

N#CCn1c2ccccc2c2nc3ccccc3nc21	GAA850 FXN act 9.3 | GAA30 FXN cntr 52 | FXN GAA850 conf 18
CCOC(=O)c1[nH]c2cc3c(cc2c1NC(=O)CN1CCC(C)CC1)OCO3	none
O=C(C1=C(O)C(=O)N(Cc2ccco2)C1c1cccnc1)c1cc2ccccc2o1 (stereo not drawn)	none
COc1ccc(-c2nc(C#N)c(NCCc3ccccc3)o2)cc1OC	GAA850 FXN act 8.2 | GAA30 FXN cntr 100 | FXN GAA850 conf 34
COc1ccc(OC)c2sc(N3CCN(c4ccccc4)CC3)nc12	GAA850 FXN act 8.8 | GAA30 FXN cntr 39.2 | FXN GAA850 conf 17.3
FC(F)(F)c1ccccc1Cc1c(C2CCCCC2)nc2c3ccccc3ccn12	none (no result: MC4R barr agon, AHR act, GAA850 FXN act, MC4R antagonist)
O=C(NCc1cccs1)c1ccc(N2CCCCC2)nc1	GAA850 FXN act 7.7 | GAA30 FXN cntr 85.6 | FXN GAA850 conf 29.9
C[C@@H]1CN([C@H](C)CO)C(=O)CCCn2nncc2CO[C@H]1CN(C)Cc1cccc2c1OCCCO2	none (no result: AHR act)
CN(C)S(=O)(=O)c1cc(NC(=O)COC(=O)CCc2ccccc2)ccc1Cl	none
Cc1ccc(S(=O)(=O)NNC(=O)CCC(=O)Nc2ccccc2Cl)cc1	none (no result: AHR act)
CC(C)n1cnc2c(Nc3cccc(Cl)c3)nc(NCCCO)nc21	AHR act 69, GAA850 FXN act 8.7 | GAA30 FXN cntr 53 | FXN GAA850 conf 15
OCCNc1nc(Nc2cccc(O)c2)nc2ccccc12	none
CCn1cc(C(=O)NC(C)C23CC4CC(CC(C4)C2)C3)cn1 (stereo not drawn)	none
N#C/C(=C\C=C\c1ccccc1[N+](=O)[O-])C(=O)NC1CCCCC1	GAA850 FXN act 14 | GAA30 FXN cntr inactive | FXN GAA850 conf 18
COc1cccc2cc(C(N)=O)oc12	none
CCOC(=O)/C=C/COc1ccccc1[N+](=O)[O-]	GAA850 FXN act 8.3 | GAA30 FXN cntr 89 | FXN GAA850 conf 27
O=C1Nc2ccc(Br)cc2/C1=C/C(=O)c1ccccc1	GAA850 FXN act 11.3 (no result: AHR act) | GAA30 FXN cntr inactive | FXN GAA850 conf 16.6
C[C@@H]1CN([C@H](C)CO)C(=O)c2c(c3ccccc3n2C)-c2ccccc2CO[C@@H]1CN(C)S(=O)(=O)c1cccs1	none (no result: AHR act)
Cc1c(Cl)cccc1N=Cc1ccc([N+](=O)[O-])s1	GAA850 FXN act 9.2 | GAA30 FXN cntr inactive | FXN GAA850 conf inactive
COc1cc(SC)ccc1C(=O)Nc1ncc(Cl)cc1Cl	GAA850 FXN act 9.8 | GAA30 FXN cntr 119.2 | FXN GAA850 conf 41.0
Cc1ccc2c(c1)[C@H]1[C@H](CO2)[C@H](c2ccccc2)[C@]2(C)C(=O)Nc3cc(F)ccc3C(=O)N12	none
COc1cc(C)ccc1OCc1cc(C(=O)N2CCC(c3ccc(F)cc3)C2)no1 (stereo not drawn)	GAA850 FXN act 8.9 | GAA30 FXN cntr 117.3 | FXN GAA850 conf 35.4
CCN(CC)S(=O)(=O)c1ccc(Nc2nc3ccccc3n3nnnc23)cc1	GAA850 FXN act 7.8 | GAA30 FXN cntr 90 | FXN GAA850 conf 36
O=C(Cn1ncc(Cl)c(Cl)c1=O)c1ccc2c(c1)OCCO2	GAA850 FXN act 8.6 | GAA30 FXN cntr inactive | FXN GAA850 conf 18.5
CCOC(=O)NN=C1c2ccccc2-c2ccccc21	none (no result: AHR act)
CCc1ccccc1C1=CC(=O)C[C@H](c2ccc(OC)cc2)C1	none
O=C(/C=C/c1ccccc1)N(c1ccccn1)C1CCCCC1	none
COc1ccc(/C(N)=N/OC(=O)c2cccc([N+](=O)[O-])c2C)cc1OC	none
CC(=O)Nc1cc(-c2ccc(F)cc2)cn2c(-c3ccc(S(C)(=O)=O)cc3)cnc12	none (no result: AHR act)
COc1ccc(C2CC(=O)N(C)c3ccccc3S2)cc1OC (stereo not drawn)	GAA850 FXN act 8.4 | GAA30 FXN cntr 121.6 | FXN GAA850 conf 45.4
CCCCn1nnnc1C1(C)CCC(=O)N1CCCN1CCOCC1 (stereo not drawn)	none (no result: MC4R barr agon, AHR act, GAA850 FXN act, MC4R antagonist)
N#CCCN(C(=O)COC(=O)c1ccc(Cl)nc1)c1ccc2c(c1)OCCO2	none (no result: AHR act)
CCN(CC)S(=O)(=O)c1ccc(NC(=O)c2ccc(OCC3CCCO3)cc2)cc1 (stereo not drawn)	none

Source: PubChem (The Scripps Research Institute Molecular Screening Center)
